Compound activity (PubChem)
Rows were chosen to be rich in hits. Some 4.1% of all compounds tested hit in one or more screens of this group.
SMARCA2 activ: increases SMARCA2 function in MMTV reporter cells | MG213 cells, MMTV-luciferase reporter, dexamethasone, overnight | activation, % at 9.1 µM | 370,000 compounds, 1% hits | AID 652017; in the data active = activation above about 7.8%;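 note: 0% = vehicle wells and 100% = reference activator wells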
ATG4B inhibitor: inhibitors of human ATG4B cysteine protease; Q9Y4P1; 340,000 compounds, 0.51% hits; inhibition, % at 8.33 µM; ATG4B cleavage of LC3-PLA2, NBD-HPC fluorescence, 1 h; AID 504462; in the data active = inhibition above about 40%
Target sequence (Q9Y4P1 whole entry, looked up): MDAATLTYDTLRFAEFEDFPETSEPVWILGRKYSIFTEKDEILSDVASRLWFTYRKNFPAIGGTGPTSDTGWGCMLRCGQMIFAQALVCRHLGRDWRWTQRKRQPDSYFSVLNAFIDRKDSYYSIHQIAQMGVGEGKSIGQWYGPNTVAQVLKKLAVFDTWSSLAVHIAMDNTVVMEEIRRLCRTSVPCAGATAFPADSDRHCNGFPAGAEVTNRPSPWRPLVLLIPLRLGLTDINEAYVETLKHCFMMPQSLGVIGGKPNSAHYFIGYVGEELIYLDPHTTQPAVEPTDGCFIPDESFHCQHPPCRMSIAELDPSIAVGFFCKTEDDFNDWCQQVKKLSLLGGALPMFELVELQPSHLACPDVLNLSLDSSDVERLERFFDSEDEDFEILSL
MPTP inh: blocks calcium-induced mitochondrial swelling; isolated mouse mitochondria, Ca2+ swelling absorbance, 30 min; inhibition, % at 10 µM; 360,000 compounds, 1.4% hits;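 active = inhibition of 50% or more, scaled per plate between neutral and stimulator controls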;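 note: 0% = DMSO wells given calcium and 100% = 1 mM EGTA wells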
MC4R barr agon: activates human MC4R beta-arrestin recruitment; P32245; U2OS MC4R beta-arrestin complementation, luminescence; percent of melanotan II response, DMSO zero; activation, % at 8.9 µM; 360,000 compounds, 0.98% hits; AID 540308;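 active = activation above a per-plate cutoff, the mean activation of sample wells on that plate plus 3 SD, cut at about 8% in these data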
Target sequence (P32245 whole entry, looked up): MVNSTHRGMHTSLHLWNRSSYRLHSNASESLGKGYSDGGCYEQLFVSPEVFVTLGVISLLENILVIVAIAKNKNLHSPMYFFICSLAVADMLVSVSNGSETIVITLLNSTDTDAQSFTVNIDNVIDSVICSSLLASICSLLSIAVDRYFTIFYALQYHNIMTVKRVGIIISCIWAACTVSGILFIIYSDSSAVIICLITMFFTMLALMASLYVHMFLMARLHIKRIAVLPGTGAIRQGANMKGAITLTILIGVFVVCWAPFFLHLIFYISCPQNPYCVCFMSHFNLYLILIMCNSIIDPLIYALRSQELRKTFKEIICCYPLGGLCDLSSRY
MC4R antag cAMP: antagonists of human melanocortin 4 receptor (MC4R). P32245. MC4R-expressing cells, MTII-stimulated cAMP, LANCE TR-FRET. inhibition, % at 6.5 µM. 360,000 compounds, 0.48% hits. AID 540295;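 active = inhibition above its plate's cutoff, the mean of tested wells on that plate plus 3 SD, cut at about 29% in these data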;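 note: 0% = Melanotan II alone and 100% = Melanotan II plus saturating MCL0020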
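Material: U2OS-MC4R stable cell line | Reagent: Melanotan II challenge after compound preincubation | Doses: One concentration, 6.5 µM nominal | Incubation: 30-min compound preincubation, 1-h Melanotan II challenge, 1-h detection, room temperature | Signal: TR-FRET cAMP assay | Replicates: One well per compound, no replicates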
cAMP nonselect: U2OS forskolin cAMP inhibition counter-screen; shares compounds with MC4R antag cAMP; parental U2OS, LANCE TR-FRET; inhibition, % at 6.5 µM; 1,600 compounds, 26% hits; AID 602193;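 active = mean inhibition over triplicates above the low-control well mean plus 3 SD, set per campaign, cut at about 13% in these data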;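 note: signal is single emission at 671 nm which falls as cellular cAMP rises; 0% = forskolin-stimulated wells and 100% = buffer without forskolin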
MC4R antag conf: human MC4R cAMP antagonism confirmation | shares compounds with MC4R antag cAMP | MC4R-expressing cells, MTII-stimulated cAMP, TR-FRET | inhibition, % at 6.5 µM | 1,600 compounds, 27% hits; in the data active = inhibition above about 29%;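 note: 0% = agonist stimulated wells alone and 100% = agonist stimulated wells plus saturating reference antagonist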
An asterisk follows results filed as active; nt = not tested or not shown.

SMILES | SMARCA2 activ | ATG4B inhibitor | MPTP inh | MC4R barr agon | MC4R antag cAMP | cAMP nonselect | MC4R antag conf
CC(=O)Nc1nc(C2CC2)cc(-c2ccccc2)c1C#N | -2 | 3 | -1 | -1 | 35* | 1 | 0
COc1ccccc1-c1cn[nH]c1-c1ccc(OCc2ccc(F)cc2)cc1O | -4 | 5 | 8 | 2 | 5 | nt | nt
COc1cc(N=Nc2ccc(Br)cc2)cc(C=O)c1O | 6 | nt | 5 | -2 | 34* | -5 | -5
Cc1ccc2[nH]c(O)c(N=Nc3ccccc3[N+](=O)[O-])c2c1 | -2 | 2 | 0 | -2 | -6 | nt | nt
CCc1ccccc1N(CC(=O)NCc1ccco1)C(=O)CCC(=O)Nc1ccccn1 | -1 | -10 | 2 | 4 | 31* | -2 | -12
O=C1CC(NC(=O)C(F)(F)F)c2cc3c(cc21)OCO3 (stereo not given) | -4 | -14 | -1 | -1 | 3 | nt | nt
COc1cccc(C(=O)NNC(=O)Cc2ccc([N+](=O)[O-])cc2)c1 | -3 | 3 | 0 | 1 | -5 | nt | nt
CN(C)S(=O)(=O)NCCNC(=O)c1cc(OCC(F)(F)F)ccc1OCC(F)(F)F | -1 | -5 | 1 | -2 | -2 | nt | nt
Cc1cc2nnc(SCC(=O)N3CCCCCC3)n2c(N)n1 | -3 | -1 | -1 | -1 | 29* | 0 | -12
O=c1c(Cl)cc(Cl)nn1-c1ccccc1 | 1 | 5 | -7 | -2 | 18 | nt | nt
CCCSc1nsc(NC(=O)CC)n1 | 4 | -4 | 0 | -1 | 0 | nt | nt
Cc1cc(/C=C2/NC(=O)N(Cc3ccccc3F)C2=O)c(C)n1C | 1 | 15 | -2 | 0 | 35* | 2 | 5
O=C(NNc1c2ccccc2nc2ccccc12)c1ccc(Cl)cc1 | -5 | 1 | 6 | -1 | 33* | -2 | -24
O=C1C2C(c3ccccc3)(C(=O)N1c1ccc(Cl)cc1)C2(c1ccccc1)c1ccccc1 (stereo not given) | -6 | -2 | -1 | 1 | 38* | -7 | -6
CC1(C(=O)Nc2ccccc2)CCN1C(=O)Cc1ccc(-c2ccccc2)cc1 (stereo not given) | -3 | nt | 8 | -1 | 15 | nt | nt
C=CCN(CC#Cc1ccccc1)Cc1ccc2c(c1)OCO2 | -2 | nt | nt | nt | nt | nt | nt
CCS(=O)(=O)c1ccc2oc(Nc3cccc(OC)c3)nc2c1 | 7 | 5 | -1 | 1 | 31* | 1 | -9
Cc1ccc(NC(=O)N2CCC(N(C)CCC(C)C)CC2)cc1F | -1 | nt | nt | nt | nt | nt | nt
COC(=O)C1=C(C)N(Cc2cccc(C(F)(F)F)c2)C(=NCc2ccc(OC)cc2)NC1c1cccc(F)c1 (stereo not given) | -4 | nt | nt | nt | nt | nt | nt
CC[C@H]1C=C[C@@H](C(=O)NS(=O)(=O)c2ccc(C)cc2)N(C(C)=O)C1 | -2 | nt | nt | nt | nt | nt | nt
O=C(Nc1nnc(SCc2ccc(F)cc2)s1)c1cnccn1 | 3 | 7 | 0 | 0 | 32* | -4 | -11
COc1cc(OC)cc(C(=O)Nc2ccc(CN3CCCCC3)cc2)c1 | -2 | -1 | -1 | 0 | 2 | nt | nt
N#Cc1c(N2CCN(C(=O)c3ccco3)CC2)nc(-c2ccccc2)c2c1CCCC2 | -2 | 33 | -1 | 2 | 34* | 8 | 43*
COC(=O)C1CN(Cc2ccc(C)cc2)CCS(=O)(=O)N1Cc1cn(Cc2ccccc2)nn1 (stereo not given) | -1 | nt | nt | nt | nt | nt | nt
CCN(CC)c1ccc2nc3ccccc3[n+](CC)c2c1 | nt | 8 | 23 | -3 | -43 | nt | nt
SMILES | SMARCA2 activ | ATG4B inhibitor | MPTP inh | MC4R barr agon | MC4R antag cAMP | cAMP nonselect | MC4R antag conf
NC(N)=NS(=O)(=O)c1ccc(N/C=C\C(=O)c2ccncc2)cc1 | 6 | 13 | -1 | 0 | 31* | -3 | -27
O=C(Nc1ccccc1N1CCCCC1)c1ccc(Cl)c([N+](=O)[O-])c1 | -2 | 23 | 2 | 1 | 41* | 3 | 51*
Cc1ccccc1COc1cccc(/C=N/NC(=O)c2nnn(-c3nonc3N)c2C)c1 | -2 | 9 | 0 | 4 | 32* | 3 | 9
Cc1csc(NC(=O)/C=C/c2ccc(C)o2)n1 | 5 | -4 | -2 | -1 | 4 | nt | nt
N#Cc1ccccc1OCC(=O)Nc1nc(-c2ccccn2)cs1 | -2 | nt | 0 | -2 | -5 | nt | nt
CCOC(=O)C1=C(C)N=c2s/c(=C/c3ccc(OCC(=O)O)cc3)c(=O)n2C1c1ccc(F)cc1 (stereo not given) | 0 | 21 | 0 | 0 | 30* | 2 | -5
Cc1csc2c(N3CCC(C(=O)O)CC3)ncnc12 | 3 | 0 | 2 | -1 | 1 | nt | nt
Cc1ccc2c(c1)N(Cc1cccc(Cl)c1)C(=O)c1cccnc1O2 | -1 | 19 | 2 | 2 | 39* | -2 | -2
Cc1sc2cc3c(c(C(=O)c4ccccc4)[n+]2c1C)-c1cccc2cccc-3c12 | -9 | 13 | nt | nt | nt | nt | nt
CCOc1ncccc1C(=O)Nc1nc(C(C)(C)C)cs1 | -2 | -5 | 1 | 8.7* | 34* | 1 | -2
CCOC(=O)C1=NOC(C(C)=O)(C(=O)Nc2cc(C)cc(C)c2)C1 (stereo not given) | -2 | nt | nt | nt | nt | nt | nt
COc1cccc(S(=O)(=O)NCc2ccc(C(=O)Nc3ccc(Cl)c(Cl)c3)cc2)c1 | -3 | -9 | 2 | 4 | 9 | nt | nt
O=c1[nH]c(-c2ccc3c(c2)OCO3)nc2c1sc(=S)n2-c1ccccc1 | -1 | -10 | 0 | 0 | 11 | nt | nt
CCOC(=O)c1c(NC(=O)CSc2nc3cc(Cl)ccc3c(=O)n2Cc2ccco2)sc(C(=O)N(C)C)c1C | 0 | -3 | 5 | 1 | 31* | -4 | 6
COc1ccccc1NC(=S)N1CCC(NC(=O)NC23CC4CC(CC(C4)C2)C3)CC1 | 2 | -13 | 2 | 0 | 34* | 0 | -12
COc1ccc(NC(=O)N2CCN(c3nc4ccccc4n3C(C)C)CC2)cc1 | -4 | -3 | -2 | 3 | 30* | 1 | 2
CC(C)[C@H](NC(=O)c1ccc(Cl)c(Cl)c1)C(=O)N1CCC[C@H]1C(=O)NCCc1ccccc1Cl | -3 | nt | nt | nt | nt | nt | nt
COc1ccc(C(=O)Nc2ccc(S(=O)(=O)N3CCCC3)cc2)cc1 | -1 | -7 | -1 | -2 | 12 | nt | nt
O=C(COC(=O)C(Cc1ccccc1)NC(=O)c1cccs1)NCc1ccccc1 (stereo not given) | 0 | 3 | 0 | 2 | 30* | 8 | 21
C/C(=N\NS(=O)(=O)c1ccc(C)cc1)c1cc2ccccc2oc1=O | 3 | -3 | -3 | 3 | 30* | 4 | 11
